# Active and inactive are the calls of the source. No cut-off for these calls is given here.
# Tests used:
# [1] = biological target: Dual specificity protein kinase CLK4 (Mus musculus, UniProt O35493); experiment: Inhibition of mouse recombinant CLK4 expressed in Escherichia coli using GRSRSRSRSRSR as substrate
# [2] = biological target: CDK9/cyclin T1 (Homo sapiens, UniProt P50750); experiment: Inhibition of human recombinant CDK9/cyclin T using YSPTSPSYSPTSPSYSPTSPSKKKK as substrate; format: protein-complex assay
# Sequence of CDK9/cyclin T1 (O60563 whole entry): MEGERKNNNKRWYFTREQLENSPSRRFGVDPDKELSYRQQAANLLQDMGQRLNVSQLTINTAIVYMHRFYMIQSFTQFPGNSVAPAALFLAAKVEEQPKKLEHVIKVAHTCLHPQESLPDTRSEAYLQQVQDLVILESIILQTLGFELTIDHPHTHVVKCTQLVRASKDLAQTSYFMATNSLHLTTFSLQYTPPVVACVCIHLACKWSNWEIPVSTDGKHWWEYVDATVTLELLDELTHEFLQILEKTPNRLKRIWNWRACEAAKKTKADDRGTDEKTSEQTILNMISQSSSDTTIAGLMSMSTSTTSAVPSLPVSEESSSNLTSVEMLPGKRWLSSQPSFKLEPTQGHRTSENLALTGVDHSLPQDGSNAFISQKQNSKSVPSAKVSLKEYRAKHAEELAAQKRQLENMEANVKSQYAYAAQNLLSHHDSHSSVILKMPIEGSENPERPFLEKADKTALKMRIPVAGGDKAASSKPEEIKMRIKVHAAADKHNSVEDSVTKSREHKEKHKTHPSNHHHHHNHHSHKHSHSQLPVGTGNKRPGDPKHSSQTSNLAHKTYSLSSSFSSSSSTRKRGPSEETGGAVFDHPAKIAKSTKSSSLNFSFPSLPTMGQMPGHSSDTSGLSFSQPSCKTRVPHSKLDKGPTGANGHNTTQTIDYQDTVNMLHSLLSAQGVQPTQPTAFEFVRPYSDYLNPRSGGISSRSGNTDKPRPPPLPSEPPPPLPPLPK
# Sequence of CDK9/cyclin T1 (P50750 whole entry): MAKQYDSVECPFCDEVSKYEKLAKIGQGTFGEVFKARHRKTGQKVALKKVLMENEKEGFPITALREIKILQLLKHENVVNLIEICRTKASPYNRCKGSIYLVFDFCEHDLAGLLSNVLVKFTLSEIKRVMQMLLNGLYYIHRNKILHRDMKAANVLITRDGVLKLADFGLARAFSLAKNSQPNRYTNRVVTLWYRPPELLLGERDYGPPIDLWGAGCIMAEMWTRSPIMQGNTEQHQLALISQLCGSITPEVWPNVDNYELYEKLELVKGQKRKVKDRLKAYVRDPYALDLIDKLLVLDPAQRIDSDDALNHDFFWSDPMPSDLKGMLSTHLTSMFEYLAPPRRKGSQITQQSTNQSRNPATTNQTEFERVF
# In short: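 CDK9/cyclin T was human recombinant, made in insect cells. It was run like the CDK1 radiometric assay: buffer D with [γ-33P]ATP, 30 min at 30 °C, CDK7/9 tide peptide substrate, P81 capture and scintillation counting. IC50 came from dose-response curves relative to a DMSO control.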
# [3] = biological target: Dual specificity protein kinase CLK3 (Mus musculus, UniProt O35492); experiment: Inhibition of mouse recombinant CLK3 expressed in Escherichia coli using GRSRSRSRSRSR as substrate
# Sequence of Dual specificity protein kinase CLK3 (O35492 whole entry, the tested form may be a part): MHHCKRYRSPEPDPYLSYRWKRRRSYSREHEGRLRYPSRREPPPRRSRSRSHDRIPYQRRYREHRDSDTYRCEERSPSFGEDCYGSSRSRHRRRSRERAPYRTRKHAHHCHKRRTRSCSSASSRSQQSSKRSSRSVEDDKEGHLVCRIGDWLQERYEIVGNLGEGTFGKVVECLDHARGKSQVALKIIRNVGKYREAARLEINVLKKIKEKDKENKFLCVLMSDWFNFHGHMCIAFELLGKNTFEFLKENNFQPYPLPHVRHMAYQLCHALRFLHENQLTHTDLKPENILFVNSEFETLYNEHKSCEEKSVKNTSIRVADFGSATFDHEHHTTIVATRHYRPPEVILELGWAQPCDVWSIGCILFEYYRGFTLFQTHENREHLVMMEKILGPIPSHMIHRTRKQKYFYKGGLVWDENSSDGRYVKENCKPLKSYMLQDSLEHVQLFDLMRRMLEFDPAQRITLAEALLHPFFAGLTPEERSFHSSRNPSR
# In short: (§1)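 Human DYRKs and mouse CLKs were expressed in E. coli as GST fusions and purified on glutathione-agarose. Each was assayed with RS peptide substrate and [γ-33P]ATP in buffer D at 30 °C for 30 min. Phosphorylation was read on P81 filters by scintillation. Activity is given as % of maximal after blank subtraction, and IC50 was derived from dose-response curves.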
# [4] = biological target: Glycogen synthase kinase-3 (Sus scrofa, UniProt B2LUN4+I6LNT8); experiment: Inhibition of porcine brain GSK-3alpha/beta using YRRAAVPPSPSLSRHSSPHQSpEDEEE as substrate
# In short: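 Reaction harvested onto P81 paper, washed in 1% phosphoric acid, and scintillation-counted. Blanks subtracted; activity as % of the no-inhibitor activity, with DMSO controls. IC50 from dose-response curves.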
# [5] = biological target: T1, Dual specificity tyrosine-phosphorylation-regulated kinase 2 (Homo sapiens, UniProt Q92630); experiment: Inhibition of human recombinant DYRK2 expressed in Escherichia coli using GRSRSRSRSRSR as substrate
# T1 sequence (Q92630 whole entry): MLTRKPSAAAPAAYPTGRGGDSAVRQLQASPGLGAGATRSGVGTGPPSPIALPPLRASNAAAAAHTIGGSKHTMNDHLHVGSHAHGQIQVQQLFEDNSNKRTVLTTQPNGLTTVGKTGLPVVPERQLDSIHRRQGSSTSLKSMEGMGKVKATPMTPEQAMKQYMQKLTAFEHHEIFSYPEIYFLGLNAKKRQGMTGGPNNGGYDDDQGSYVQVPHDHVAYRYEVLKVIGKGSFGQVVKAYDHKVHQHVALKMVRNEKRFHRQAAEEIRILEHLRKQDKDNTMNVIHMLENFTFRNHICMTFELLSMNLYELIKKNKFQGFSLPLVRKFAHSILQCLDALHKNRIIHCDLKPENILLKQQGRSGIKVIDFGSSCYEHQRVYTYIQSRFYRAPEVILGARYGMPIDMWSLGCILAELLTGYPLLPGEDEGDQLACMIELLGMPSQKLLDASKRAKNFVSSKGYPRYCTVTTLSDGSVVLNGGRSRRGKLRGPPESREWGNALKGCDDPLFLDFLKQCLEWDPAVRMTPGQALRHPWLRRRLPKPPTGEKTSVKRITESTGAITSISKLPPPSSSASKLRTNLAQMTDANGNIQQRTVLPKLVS
# [6] = Inhibition of porcine brain CK1delta/epsilon using RRKHAAIGpSAYSITA as substrate; parameters: species or system Sus scrofa
# In short: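 Native porcine brain CK1δ/ε was assayed with the CKS phosphopeptide substrate, [γ-33P]ATP and buffer D for 30 min at 30 °C. Product was captured on P81 paper and counted by scintillation. IC50 was calculated from dose-response curves, with activity as % of the no-inhibitor control.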
# [7] = Inhibition of M phase starfish oocytes CDK1/cyclin B using [gamma-33P]-ATP after 30 mins by scintillation counting; parameters: species or system Asteroidea
# In short: (§2)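 Native starfish M-phase CDK1/cyclin B or human recombinant CDK2 or CDK5/p25 was incubated with histone H1 (1 mg/mL) and [γ-33P]ATP in buffer D (10 mM MgCl2, 1 mM EGTA, 1 mM DTT, 25 mM Tris/HCl, heparin) at 30 °C for 30 min. BSA was added except for CDK2. Reactions were spotted on P81 paper, washed in 1% phosphoric acid and counted by scintillation. Activity is expressed as % of the no-inhibitor control with blanks subtracted. IC50 was taken from dose-response curves.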
# [8] = biological target: Dual specificity tyrosine-phosphorylation-regulated kinase 1A (Homo sapiens, UniProt Q13627); experiment: Inhibition of human recombinant DYRK1A expressed in Escherichia coli using GRSRSRSRSRSR as substrate
# [9] = biological target: Dual specificity tyrosine-phosphorylation-regulated kinase 1B (Homo sapiens, UniProt Q9Y463)
# Sequence of Dual specificity tyrosine-phosphorylation-regulated kinase 1B (Q9Y463 whole entry): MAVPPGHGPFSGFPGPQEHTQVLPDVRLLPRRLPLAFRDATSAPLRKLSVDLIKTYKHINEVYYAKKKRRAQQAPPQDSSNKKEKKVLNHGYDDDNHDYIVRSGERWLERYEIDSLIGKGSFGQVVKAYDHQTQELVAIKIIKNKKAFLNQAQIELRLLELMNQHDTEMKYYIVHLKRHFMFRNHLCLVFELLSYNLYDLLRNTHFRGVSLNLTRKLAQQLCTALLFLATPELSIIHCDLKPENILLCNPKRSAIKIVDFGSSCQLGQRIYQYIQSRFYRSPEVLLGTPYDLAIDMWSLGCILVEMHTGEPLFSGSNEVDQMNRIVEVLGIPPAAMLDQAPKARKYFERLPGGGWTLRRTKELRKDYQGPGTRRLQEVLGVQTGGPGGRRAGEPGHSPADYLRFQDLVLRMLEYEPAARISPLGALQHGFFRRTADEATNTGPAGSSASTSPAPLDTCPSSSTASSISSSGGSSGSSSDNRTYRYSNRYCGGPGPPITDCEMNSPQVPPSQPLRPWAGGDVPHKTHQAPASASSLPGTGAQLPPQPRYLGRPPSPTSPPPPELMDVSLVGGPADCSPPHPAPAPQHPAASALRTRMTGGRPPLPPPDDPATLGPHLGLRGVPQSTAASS
# [10] = biological target: CDK2/Cyclin A2 (Homo sapiens, UniProt P24941); experiment: Inhibition of human recombinant CDK2/cyclin A using [gamma-33P]-ATP after 30 mins by scintillation counting; format: protein-complex assay; in short: as §2
# [11] = biological target: Dual specificity protein kinase CLK2 (Mus musculus, UniProt O35491); experiment: Inhibition of mouse recombinant CLK2 expressed in Escherichia coli using GRSRSRSRSRSR as substrate; in short: as §1
# Sequence of Dual specificity protein kinase CLK2 (O35491 whole entry): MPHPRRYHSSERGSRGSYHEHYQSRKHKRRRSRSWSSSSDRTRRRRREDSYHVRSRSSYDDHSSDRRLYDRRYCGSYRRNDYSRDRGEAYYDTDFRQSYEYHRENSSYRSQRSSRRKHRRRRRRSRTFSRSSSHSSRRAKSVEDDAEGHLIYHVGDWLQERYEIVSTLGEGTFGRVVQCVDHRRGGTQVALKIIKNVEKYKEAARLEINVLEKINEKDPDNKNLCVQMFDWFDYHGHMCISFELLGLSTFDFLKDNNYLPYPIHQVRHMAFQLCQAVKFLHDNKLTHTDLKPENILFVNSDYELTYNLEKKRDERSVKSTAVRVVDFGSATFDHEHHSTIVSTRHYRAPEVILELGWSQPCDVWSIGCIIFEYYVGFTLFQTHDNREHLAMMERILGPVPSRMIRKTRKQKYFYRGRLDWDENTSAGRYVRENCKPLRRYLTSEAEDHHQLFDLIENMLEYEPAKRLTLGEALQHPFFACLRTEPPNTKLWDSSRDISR
# [12] = biological target: Cyclin-dependent kinase 5/CDK5 activator 1 (Homo sapiens, UniProt Q00535); experiment: Inhibition of human recombinant CDK5/p25 using [gamma-33P]-ATP after 30 mins by scintillation counting; format: protein-complex assay
# Sequence of Cyclin-dependent kinase 5/CDK5 activator 1 (Q00535 whole entry): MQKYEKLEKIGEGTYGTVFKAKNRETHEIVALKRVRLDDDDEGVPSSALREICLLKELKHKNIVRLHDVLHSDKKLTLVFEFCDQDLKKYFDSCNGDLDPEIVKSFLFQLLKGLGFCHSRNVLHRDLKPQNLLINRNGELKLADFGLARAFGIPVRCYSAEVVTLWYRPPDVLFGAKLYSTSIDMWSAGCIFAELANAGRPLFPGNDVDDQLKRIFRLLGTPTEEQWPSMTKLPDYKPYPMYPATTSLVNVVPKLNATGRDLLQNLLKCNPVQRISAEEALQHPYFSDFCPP
# Sequence of Cyclin-dependent kinase 5/CDK5 activator 1 (Q15078 whole entry, further chain): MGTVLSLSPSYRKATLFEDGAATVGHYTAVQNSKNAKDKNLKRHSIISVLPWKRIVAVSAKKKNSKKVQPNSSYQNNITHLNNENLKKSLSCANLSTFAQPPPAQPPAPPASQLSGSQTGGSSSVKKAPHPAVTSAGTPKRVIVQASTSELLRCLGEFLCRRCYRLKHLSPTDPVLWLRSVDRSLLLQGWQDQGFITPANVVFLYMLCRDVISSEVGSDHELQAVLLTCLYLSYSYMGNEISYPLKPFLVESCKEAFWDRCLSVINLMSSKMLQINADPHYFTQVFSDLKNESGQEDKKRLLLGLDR
# [13] = biological target: T2, Dual specificity tyrosine-phosphorylation-regulated kinase 3 (Homo sapiens, UniProt O43781); experiment: Inhibition of human recombinant DYRK3 expressed in Escherichia coli using GRSRSRSRSRSR as substrate
# T2 sequence (O43781 whole entry): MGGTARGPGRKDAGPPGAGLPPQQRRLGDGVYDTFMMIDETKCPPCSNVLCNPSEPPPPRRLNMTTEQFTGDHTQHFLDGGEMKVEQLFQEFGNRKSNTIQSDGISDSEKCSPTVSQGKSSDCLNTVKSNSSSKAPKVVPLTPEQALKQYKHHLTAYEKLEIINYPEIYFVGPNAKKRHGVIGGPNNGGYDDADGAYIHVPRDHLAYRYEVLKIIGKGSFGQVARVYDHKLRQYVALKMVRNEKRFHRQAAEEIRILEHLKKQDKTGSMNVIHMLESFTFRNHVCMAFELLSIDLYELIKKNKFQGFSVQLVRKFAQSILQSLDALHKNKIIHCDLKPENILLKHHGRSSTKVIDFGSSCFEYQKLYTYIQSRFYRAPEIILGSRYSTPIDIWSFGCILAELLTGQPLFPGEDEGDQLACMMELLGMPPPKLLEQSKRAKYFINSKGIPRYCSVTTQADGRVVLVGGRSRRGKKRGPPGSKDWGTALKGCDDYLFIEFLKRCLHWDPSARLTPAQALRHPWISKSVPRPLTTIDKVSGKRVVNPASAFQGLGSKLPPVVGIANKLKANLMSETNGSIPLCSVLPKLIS
# [14] = biological target: Dual specificity protein kinase CLK1 (Mus musculus, UniProt P22518); experiment: Inhibition of mouse recombinant CLK1 expressed in Escherichia coli using GRSRSRSRSRSR as substrate; in short: as §1
# Sequence of Dual specificity protein kinase CLK1 (P22518 whole entry): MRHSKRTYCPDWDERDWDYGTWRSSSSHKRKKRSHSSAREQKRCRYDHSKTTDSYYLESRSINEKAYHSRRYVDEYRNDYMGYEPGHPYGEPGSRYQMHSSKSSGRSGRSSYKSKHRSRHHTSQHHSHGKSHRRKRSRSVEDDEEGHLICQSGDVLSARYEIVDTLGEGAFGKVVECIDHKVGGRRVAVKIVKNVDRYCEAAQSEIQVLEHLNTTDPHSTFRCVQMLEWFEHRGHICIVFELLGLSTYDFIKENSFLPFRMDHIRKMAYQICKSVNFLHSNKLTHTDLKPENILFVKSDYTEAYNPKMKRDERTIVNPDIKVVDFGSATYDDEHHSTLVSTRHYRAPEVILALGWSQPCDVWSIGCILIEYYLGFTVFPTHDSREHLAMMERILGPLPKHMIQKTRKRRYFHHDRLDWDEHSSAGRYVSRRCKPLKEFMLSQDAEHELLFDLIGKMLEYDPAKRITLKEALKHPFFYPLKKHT
# [15] = species: Mus musculus; experiment: Binding affinity to GSK3 in mouse brain extracts by Western blot analysis; format: tissue-based
# In short: (§3)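 Mouse brains homogenized and sonicated in Mops pH 7.2 buffer with β-glycerophosphate, phosphatase and protease inhibitors, spun 15 min at 17,000×g at 4 °C. Extract (1 or 2 mg total protein) rotated 30 min at 4 °C with ligand-linker coupled via amine to CNBr-activated Sepharose. Beads washed 4×, boiled 3 min in LDS/DTT, then 10% Bis-Tris SDS-PAGE and immunoblot with specific antibodies and ECL.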
# [16] = biological target: Dual specificity tyrosine-phosphorylation-regulated kinase 1A (Mus musculus) (UniProt Q61214); experiment: Binding affinity to DYRK1A in mouse brain extracts by Western blot analysis; format: tissue-based; in short: as §3
# Sequence of Dual specificity protein kinase CLK4 (O35493 whole entry): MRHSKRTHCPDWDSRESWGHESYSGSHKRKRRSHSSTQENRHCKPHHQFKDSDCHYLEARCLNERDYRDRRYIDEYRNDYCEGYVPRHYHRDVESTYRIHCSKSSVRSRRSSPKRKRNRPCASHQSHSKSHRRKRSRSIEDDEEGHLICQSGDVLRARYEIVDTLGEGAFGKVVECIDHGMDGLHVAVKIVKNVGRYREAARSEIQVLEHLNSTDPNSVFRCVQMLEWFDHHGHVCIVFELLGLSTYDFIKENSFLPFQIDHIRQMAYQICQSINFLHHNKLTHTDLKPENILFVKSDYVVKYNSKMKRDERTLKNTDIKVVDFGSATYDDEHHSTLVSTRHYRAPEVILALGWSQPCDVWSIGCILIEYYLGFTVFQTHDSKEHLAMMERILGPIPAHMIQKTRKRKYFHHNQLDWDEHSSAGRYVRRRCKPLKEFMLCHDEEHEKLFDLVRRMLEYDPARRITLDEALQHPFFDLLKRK
SMILES,IC50 [1] [µM],IC50 [2] [µM],IC50 [3] [µM],IC50 [4] [µM],IC50 [5] [µM],IC50 [6] [µM],IC50 [7] [µM],IC50 [8] [µM],IC50 [9] [µM],IC50 [10] [µM],IC50 [11] [µM],IC50 [12] [µM],IC50 [13] [µM],IC50 [14] [µM],Activity [15],Activity [16]
NCCOCCOCCO,> 10,> 10,> 10,> 10,> 10,> 10,> 10,> 10,> 10,> 10,> 10,> 10,> 10,> 10,–,–
O=C1NC(Nc2ccccc2)=N/C1=C\c1ccc2c(c1)OCO2,–,> 10,3,0.73,–,> 10,> 10,–,–,> 10,0.32,–,–,0.035,–,–
NCCOCCOCCOc1ccc(NC2=N/C(=C\c3ccc4c(c3)OCO4)C(=O)N2)cc1,0.081,7.4,0.81,0.27,0.15,> 10,> 10,0.05,0.11,> 10,0.28,> 10,0.2,0.075,Active,Active
NCCOCCOCCOc1ccc(NC2=N/C(=C\c3ccccc3)C(=O)N2)cc1,> 10,> 10,> 10,40,> 10,> 10,> 10,8.5,> 10,> 10,> 10,> 10,> 10,> 10,Active,Active
NCCOCCOCCOCCOc1ccc(NC2=N/C(=C\c3ccc4c(c3)OCO4)C(=O)N2)cc1,0.061,3.7,0.55,0.2,0.13,> 10,> 10,0.028,0.072,> 10,0.21,> 10,0.18,0.061,Active,Active
O=C1NC(Nc2ccccc2)=N/C1=C\c1ccccc1,> 10,> 10,> 10,> 100,> 10,> 10,> 10,> 100,> 10,> 10,> 10,> 10,> 10,> 10,–,–

# — ChEMBL document CHEMBL3091319, “Chemical synthesis and biological validation of immobilized protein kinase inhibitory Leucettines” (Eur J Med Chem, 2013)
